{"source": "ChEMBL document CHEMBL4602720", "about": "“Degradation versus Inhibition: Development of Proteolysis-Targeting Chimeras for Overcoming Statin-Induced Compensatory Upregulation of 3-Hydroxy-3-methylglutaryl Coenzyme A Reductase” (J Med Chem, 2020)", "key": {"[1]": {"molecular_target": "Protein cereblon/3-hydroxy-3-methylglutaryl-coenzyme A reductase (Homo sapiens) (UniProt P04035+Q96SW2)", "sequence (Q96SW2 whole entry, looked up, one chain of several)": "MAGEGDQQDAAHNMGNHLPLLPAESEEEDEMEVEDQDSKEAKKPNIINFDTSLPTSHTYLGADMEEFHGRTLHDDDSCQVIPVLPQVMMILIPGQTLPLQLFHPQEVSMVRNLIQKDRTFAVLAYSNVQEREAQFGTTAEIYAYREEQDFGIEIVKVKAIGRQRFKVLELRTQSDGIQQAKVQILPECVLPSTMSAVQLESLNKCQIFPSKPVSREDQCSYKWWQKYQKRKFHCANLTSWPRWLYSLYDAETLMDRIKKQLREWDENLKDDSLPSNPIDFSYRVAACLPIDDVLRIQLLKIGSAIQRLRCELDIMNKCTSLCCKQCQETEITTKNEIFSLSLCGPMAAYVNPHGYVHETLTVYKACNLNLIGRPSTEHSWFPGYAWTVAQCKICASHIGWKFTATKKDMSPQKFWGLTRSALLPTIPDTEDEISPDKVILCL", "assay": "Protac activity at human Flag-tagged CRBN/T7-tagged HMGCR expressed in Chinese hamster SRD15 cells transfected with HA-tagged ubiquitin assessed as increase in HMGCR immunoprecipitation 1 uM incubated for 16 hrs followed by pomalidomide addition addition and measured after 5 hrs in presence of MG132 by Western blot analysis", "assay_type": "cell-based"}, "[2]": {"molecular_target": "T1, Protein cereblon/3-hydroxy-3-methylglutaryl-coenzyme A reductase (Cricetulus griseus) (UniProt P00347+G3H338)", "assay": "Protac activity at CRBN/HMGCR in Insig-1/Insig-2 deficient Chinese hamster SRD15 cells assessed as HMGCR level at 0.01 uM after 16 hrs by immunoblotting analysis (reference value: 1)", "how_it_was_run": "(§1)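 Dose-response in SRD15 cells in Medium A with 5% FBS, 16 h treatment, DMSO final 0.1% or lower. RIPA lysates immunoblotted for HMGCR. HMGCR densitometry normalized to actin, with the DMSO group set to 1. Three repeats. DC50 is taken from a dose-response fit of the semi-quantitative blots, mean of 3 independent experiments.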"}, "[3]": {"molecular_target": "T2, 3-hydroxy-3-methylglutaryl-coenzyme A reductase (Homo sapiens) (UniProt P04035)", "T2 sequence (whole entry)": "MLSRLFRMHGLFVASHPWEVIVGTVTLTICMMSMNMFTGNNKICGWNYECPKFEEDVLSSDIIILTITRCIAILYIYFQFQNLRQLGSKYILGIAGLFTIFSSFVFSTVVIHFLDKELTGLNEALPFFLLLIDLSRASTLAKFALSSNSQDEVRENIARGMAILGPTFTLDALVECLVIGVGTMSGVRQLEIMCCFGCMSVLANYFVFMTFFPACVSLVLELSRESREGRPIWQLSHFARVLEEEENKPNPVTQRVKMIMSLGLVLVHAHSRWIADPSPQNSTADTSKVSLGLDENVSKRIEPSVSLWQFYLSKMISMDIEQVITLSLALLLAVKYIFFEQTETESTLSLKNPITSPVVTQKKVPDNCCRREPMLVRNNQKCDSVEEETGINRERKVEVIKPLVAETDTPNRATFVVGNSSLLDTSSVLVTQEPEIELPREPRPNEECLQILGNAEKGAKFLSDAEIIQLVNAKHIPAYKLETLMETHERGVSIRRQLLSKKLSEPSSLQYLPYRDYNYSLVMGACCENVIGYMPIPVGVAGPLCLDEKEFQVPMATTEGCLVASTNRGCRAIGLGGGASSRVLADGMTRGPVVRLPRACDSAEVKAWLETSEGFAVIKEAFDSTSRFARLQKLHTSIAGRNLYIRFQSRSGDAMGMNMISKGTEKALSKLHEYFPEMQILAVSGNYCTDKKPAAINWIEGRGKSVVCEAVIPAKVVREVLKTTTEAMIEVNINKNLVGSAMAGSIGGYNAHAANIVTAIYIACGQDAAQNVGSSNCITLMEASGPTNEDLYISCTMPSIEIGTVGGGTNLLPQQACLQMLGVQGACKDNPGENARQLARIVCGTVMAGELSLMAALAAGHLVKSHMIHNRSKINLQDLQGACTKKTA", "assay": "Inhibition of GFP-labelled HMGCR (unknown origin) expressed in lentivirus Chinese hamster SRD15 cells assessed as reduction in cholesterol biosynthesis at 1 uM after 16 hrs by Hoechst staining based laser-scanning microscopic method", "assay_type": "cell-based"}, "[4]": {"molecular_target": "T1, Protein cereblon/3-hydroxy-3-methylglutaryl-coenzyme A reductase (Cricetulus griseus)", "assay": "Protac activity at CRBN/HMGCR in Insig-1/Insig-2 deficient Chinese hamster SRD15 cells assessed as HMGCR level at 1 uM after 16 hrs in presence of 0.1 uM atorvastatin by immunoblotting analysis (reference value: 1)"}, "[5]": {"molecular_target": "T1, Protein cereblon/3-hydroxy-3-methylglutaryl-coenzyme A reductase (Cricetulus griseus)", "assay": "Protac activity at CRBN/HMGCR in Insig-1/Insig-2 deficient Chinese hamster SRD15 cells assessed as HMGCR level at 1 uM after 16 hrs in presence of 1 uM P22A-Et by immunoblotting analysis (reference value: 1)"}, "Huh-7": {"system": "Huh-7", "assay": "Effect on total neutral lipid in human HuH7 cells assessed change in lipid droplet count at 1 uM after 16 hrs by Oil Red O staining based method", "assay_type": "ADME, cell-based", "conditions": "huh-7, 16 h", "how_it_was_run": "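Huh7 cells on glass coverslips, treated, fixed in 4% paraformaldehyde in PBS 30 min at room temperature, stained 15 min with 0.5% (w/v) Oil Red O in propylene glycol, washed in water; lipid droplets examined relative to DMSO.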"}, "[6]": {"molecular_target": "T1, Protein cereblon/3-hydroxy-3-methylglutaryl-coenzyme A reductase (Cricetulus griseus)", "assay": "Protac activity at CRBN/HMGCR in Insig-1/Insig-2 deficient Chinese hamster SRD15 cells assessed as increase in ubiquitination level of HMGCR at 1 uM incubated for 4 hrs in presence of MG132 by Western blot analysis", "how_it_was_run": "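SRD15 cells given DMSO or 1 μM degrader together with 10 μM MG132 for 4 h. Lysates probed by immunoblot with P4D1 anti-ubiquitin antibody for high-molecular-weight HMGCR smears.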"}, "[7]": {"molecular_target": "T1, Protein cereblon/3-hydroxy-3-methylglutaryl-coenzyme A reductase (Cricetulus griseus)", "assay": "Protac activity at CRBN/HMGCR in Insig-1/Insig-2 deficient Chinese hamster SRD15 cells assessed as HMGCR level at 1 uM after 16 hrs by immunoblotting analysis (reference value: 1)", "how_it_was_run": "as §1"}, "[8]": {"molecular_target": "T1, Protein cereblon/3-hydroxy-3-methylglutaryl-coenzyme A reductase (Cricetulus griseus)", "assay": "Protac activity at CRBN/HMGCR in 5'-CCAGAAACUGAAGAUGAAA-3' siRNA transfected in Insig-1/Insig-2 deficient Chinese hamster SRD15 cells assessed as induction of HMGCR degradation at 1 uM after 16 hrs by immunoblotting analysis", "how_it_was_run": "(§2)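 SRD15 cells (Insig-1/Insig-2-deficient CHO-7) in Medium A with 5% FBS at 37 °C, 5% CO2; transfected with negative-control or Crbn-targeting siRNA duplexes for 48 h, then given 1 μM degrader for 16 h. HMGCR by SDS-PAGE immunoblot of RIPA lysates. Knockdown efficiency checked by qRT-PCR against hamster GAPDH, comparative CT method. n = 3 independent experiments.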"}, "[9]": {"molecular_target": "T1, Protein cereblon/3-hydroxy-3-methylglutaryl-coenzyme A reductase (Cricetulus griseus)", "assay": "Protac activity at CRBN/HMGCR in 5'-GGAAGUCGAAGACCAAGAU-3' siRNA transfected in Insig-1/Insig-2 deficient Chinese hamster SRD15 cells assessed as induction of HMGCR degradation at after 16 hrs by immunoblotting analysis", "how_it_was_run": "as §2"}, "[10]": {"assay": "Effect on HMGCR mRNA expression in Chinese hamster SRD15 cells at 1 uM after 16 hrs by quantitative real-time PCR analysis", "assay_type": "ADME, Cricetulus griseus", "how_it_was_run": "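SRD15 cells (Insig-1/Insig-2-deficient CHO-7) in Medium A with 5% FBS, compound for 16 h; Hmgcr mRNA by quantitative real-time PCR in triplicate, comparative CT method normalized to hamster GAPDH, control defined as 1; mean ± s.d., n = 3 independent experiments.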"}}, "note": "Calls of active or inactive are those of the source.", "data": [{"smiles": "CC(C)c1c(C(=O)Nc2ccccc2)c(-c2cccc(OCCCc3cn(CCOCCOCCOCCOCCNc4cccc5c4C(=O)N(C4CCC(=O)NC4=O)C5=O)nn3)c2)c(-c2ccc(F)cc2)n1CC[C@@H](O)C[C@@H](O)CC(=O)O", "note": "(stereo partly specified)", "values": [{"measurement": "Activity", "setting": "[1]", "result": "inactive"}, {"measurement": "fold change (FC)", "setting": "[2]", "result": 0.8}, {"measurement": "inhibition", "setting": "[3]", "result": "Active"}, {"measurement": "fold change (FC)", "setting": "[4]", "result": 0.9}, {"measurement": "fold change (FC)", "setting": "[5]", "result": 1.1}, {"measurement": "Activity", "setting": "Huh-7", "result": "Non-Toxic"}, {"measurement": "Activity", "setting": "[6]", "result": "Active"}, {"measurement": "fold change (FC)", "setting": "[7]", "result": "0.3 to 0.6"}, {"measurement": "Activity", "setting": "[8]", "result": "inactive"}, {"measurement": "Activity", "setting": "[9]", "result": "inactive"}, {"measurement": "Activity", "setting": "[10]", "result": "Non-Toxic"}]}]}
